# The sample as a whole holds a higher share of hits than the screen did.
# XBP1 UPR activ = adaptive UPR (XBP1) activation; CHO-XBP1 luciferase reporter, IRE1-XBP1 UPR activation, luminescence; percent of tunicamycin response, DMSO as zero; activation, % at 20 µM; 330,000 compounds, 0.33% hits; AID 463104;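 active = versus positive control, 20 µM dose yields 30% or more activation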;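 also: 100% = tunicamycin at 10 µg/mL and 0% = DMSO only wells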
#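 Material: IRE1-XBP1 luciferase reporter CHO line / Quantity: one thousand reporter cells per well / Buffer or medium: F12 with 10% serum / Compound: 20 µM single concentration, DMSO 1% / Times: 6 h treatment, 37 °C / Detection: Steady-Glo luciferase glow luminescence, 10 min after reagent addition / Benchmarks: tunicamycin high, DMSO low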
# CHOP inh = blocks CHOP induction under ER stress; CHO-K1 CHOP-promoter luciferase, tunicamycin-induced, 15-18 h; inhibition, % at 10 µM; 220,000 compounds, 3.8% hits;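 active = compounds that reduced the stress-induced luciferase reporter signal by more than about 70% of percent inhibition, limit read from the data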;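 also: 0% = tunicamycin plus vehicle and 100% = wells without tunicamycin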
# GAA850 FXN act = frataxin GAA850 promoter activation | HEK293 lucGAA850 FXN promoter luciferase reporter, 24 h; percent of 10 µM SAHA response | activation, % at 6 µM | 360,000 compounds, 0.56% hits | AID 540364;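 active = activation above the average of all compounds screened plus 3 SD, cutoff fixed separately per campaign, cut at about 7.5% in these data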;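 also: 0% = DMSO wells and 100% = 10 µM SAHA wells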
# CHOP UPR activ = apoptotic UPR (CHOP) activation; CHO-CHOP luciferase reporter, luminescence; percent of tunicamycin response over DMSO baseline; activation, % at 10 µM; 330,000 compounds, 0.34% hits; AID 449763;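 active = at 10 µM dose, activation of 40% or more, normalized to positive control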;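 also: 100% = tunicamycin at 10 µg/mL and 0% = DMSO alone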
#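 Test system: CHO CHOP reporter cells. Input: 500 CHO-CHOP cells per well. Medium: F12 with 10% FBS. Technique: luciferase luminescence. Measure: percent activation relative to tunicamycin control. Dosing: 10 µM compound, 0.5% DMSO. Timing: 16-18 h cell attachment, then 6 h compound exposure, 37 °C.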
# CHOP inh conf = confirmation of CHOP induction inhibitors; shares compounds with CHOP inh; CHO-CHOP promoter luciferase reporter, tunicamycin-induced, luminescence; inhibition, % at 10 µM; 2,100 compounds, 45% hits;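 active = mean of three repeat readings of reporter signal inhibition above a set limit, cut at about 70% in these data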;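 also: 0% = tunicamycin plus vehicle and 100% = wells lacking tunicamycin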
# The depositor's hits bear a star; nt = not tested or not shown.
SMILES,XBP1 UPR activ,CHOP inh,GAA850 FXN act,CHOP UPR activ,CHOP inh conf
CC1(C(=O)NS(=O)(=O)c2cccc(C#N)c2)CCN1C(=O)Cc1ccccc1Cl (configuration not stated),nt,nt,0,nt,nt
CNC(=O)c1nnsc1S(=O)c1ccc(Cl)cc1 (configuration not stated),-10,107*,-15,-11,8
O=C(NCc1ccccc1)c1cc(C2CCCN(S(=O)(=O)c3ccccc3)C2)on1 (configuration not stated),nt,nt,-1,nt,nt
CC(C)(C(=O)N1CCC1(C)C(=O)NS(=O)(=O)c1ccccc1Cl)c1ccccc1 (configuration not stated),nt,nt,-3,nt,nt
CCc1nc2c(OCc3cccc(OC)c3)cccn2c1N(C)C(=O)c1ccc(OC)cc1,nt,nt,-1,nt,nt
CC1CCc2nc(NC(=O)C3CC3)sc2C1 (configuration not stated),2,-9,2,4,nt
COCOCCn1cc(CN2CCS(=O)(=O)N(Cc3ccc(-c4ccc(Cl)c(Cl)c4)cc3)C(C(C)C)C2=O)nn1 (configuration not stated),nt,nt,0,nt,nt
c1csc(C2Nc3cccc4cccc(c34)N2)c1,1,97*,1,0,16
CCCNC(=O)C1(C)CCCN(CC(=O)c2ccccc2OC)C1 (configuration not stated),nt,nt,-1,nt,nt
CC(C)(C)c1cc(-c2csc(Nc3ccccc3)[n+]2Cc2ccc(C(=O)O)cc2)cc(C(C)(C)C)c1O,11,106*,2,0,121*
Cc1ccc(OCC(=O)N2CCN(c3nnc(-c4ccc(C)cc4)c4ccccc34)CC2)cc1,-2,97*,-5,3,75*
CCCS(=O)(=O)NC(=O)C1(C)CCCN(C(=O)c2ccc3c(c2)OCO3)C1 (configuration not stated),nt,nt,1,nt,nt
CCC(C)(C)NC(=O)C(c1cccn1C)N(Cc1ccc(OC)cc1)C(=O)Cn1nnc2ccccc21 (configuration not stated),0,103*,2,4,59
CNc1ccc2ncc(-c3ccccc3NC(C)=O)n2n1,nt,nt,1,nt,nt
CCC(=O)Nc1ccc(C(=O)NNC(=O)CCCCC(=O)NNC(=O)c2ccc(NC(=O)CC)cc2)cc1,nt,nt,0,nt,nt
Cc1cccc2c1NC(=O)/C2=C\C(=O)c1cccs1,8,110*,3,29,-48
O=C(COc1ccc(Cl)cc1Cl)NCCC1=CCCCC1,0,107*,2,0,115*
CCOC(=O)C1(C)CCCN1C(=O)c1cccc2ccccc12 (configuration not stated),nt,nt,1,nt,nt
Cc1ccc(O)c(-c2cc(-c3ccccc3F)[nH]n2)c1,6,104*,5,2,8
Cc1ccc2nc(-c3ccc(SCC(=O)O)nc3)[nH]c2c1,-2,37,2,-2,nt
CCc1c(C)sc(NC(=O)CSc2nc3c(c(C(F)(F)F)n2)CCc2ccccc2-3)c1C#N,5,97*,-1,1,72*
Cc1ccc2c(c1)C(c1ccncc1)=NNC(c1ccc(F)cc1)=N2,0,2,2,2,nt
C/C(=N\NC(=O)COc1ccc(C(C)(C)C)cc1)c1ccc(N2CCOCC2)cc1,8,101*,1,0,92*
Cc1cc(C2=NNC(=NC3CC3)SC2)c(C)n1-c1ccccc1,nt,106*,-17,nt,121*
CC(C)(C)OC(=O)CNC(=O)c1[nH]cnc1C(=O)Nc1ccc(Cl)cc1,-1,100*,1,-1,77*
SMILES,XBP1 UPR activ,CHOP inh,GAA850 FXN act,CHOP UPR activ,CHOP inh conf
O=C(c1ccccc1)c1c[nH]c(C(=O)NNc2cccc(Cl)n2)c1,-4,14,2,1,nt
O=C(N/N=C/c1ccc(O)c2ncccc12)c1cccc(Br)c1,1,105*,-4,2,38
CSC(N)=NCCC[C@H](N)C(=O)O,nt,3,nt,nt,nt
Cc1nn(C(C)(C)C)c(C)c1/C=N/OC(=O)Nc1ccc(Cl)cc1,-11,99*,-14,-10,117*
CC1(C(=O)NS(=O)(=O)Cc2cccc(Cl)c2)CCN1C(=O)C1(c2ccc(Cl)cc2)CCC1 (configuration not stated),nt,nt,1,nt,nt
Cc1ccn2cc(-c3cc4ccccc4oc3=O)nc2c1,nt,105*,0,nt,88*
Cc1cccc(C(=O)NNC(=O)c2cc3cc4ccccc4nc3s2)c1,-3,103*,2,-1,6
CC1=C(CO)C(=O)OC([C@@H](C)C2CC[C@H]3C4C[C@H]5O[C@]56[C@@H](O)C=CC(=O)[C@]6(C)C4CC[C@]23C)C1 (some centres not stated),nt,107*,-13,nt,106*
Cn1c(NCCN2CCCC2)nc2cc(-c3cccc(C(F)(F)F)c3)sc2c1=O,nt,nt,2,nt,nt
CCCCCCCCCCCCCCCC[n+]1ccc(/C=N/O)cc1,8,103*,-7,24,125*
CC1=CCC[C@@H]2[C@]3(CC/C(=C/CO)CO)CO[C@@]2(C1)[C@@H](O)C[C@H]3C,nt,nt,1,nt,nt
COc1cccc(C(O)c2nc(-c3cccc(C#N)c3)cs2)c1 (configuration not stated),nt,nt,0,nt,nt
CN(C)CCNC(=O)c1cccc(-c2cc(NC=O)c3ncc(-c4cccc(C(F)(F)F)c4)n3c2)c1,nt,nt,-1,nt,nt
COc1cc(NC(=O)Cn2c(C)cc3ccccc3c2=O)cc(OC)c1OC,-4,97*,-2,-3,20
O=C(Nc1cccnc1)C1Cc2c(-c3ccc4c(c3)OCO4)ccnc2O1 (configuration not stated),nt,nt,-1,nt,nt
Cc1ccc(-c2cc(-c3ccccc3C)[nH]n2)c(O)c1,4,102*,6,9,9
O=C1Nc2ccccc2/C1=C/c1ccccc1Cl,0,nt,2,-1,nt
Cc1ccc(C)c(NC(=S)NC(NC(=O)/C=C/c2ccccc2)C(Cl)(Cl)Cl)c1 (configuration not stated),14,107*,-2,24,92*
O=[N+]([O-])c1cccc(/C=N/Nc2nc(NCc3ccccc3)nc(N3CCOCC3)n2)c1,4,104*,3,2,2
Cc1nn(C)c(C)c1/C=N/NC(=O)C(C)(C)Oc1ccc(Cl)cc1,-2,7,0,-1,nt
Cc1ccc(S(=O)(=O)N(C)CC(O)Cn2c3ccccc3c3ccccc32)cc1 (configuration not stated),3,101*,-1,1,42
C(=N\Nc1ncnc2sc3c(c12)CCC3)/c1cccs1,6,102*,13*,-1,73*
CCCC1/C(=N/O)CC(c2ccccc2)NC1c1ccccc1 (configuration not stated),-7,106*,-4,-1,35
Cc1cccc(-c2cc3nc(C)cc(C)n3n2)c1,-3,-20,6,3,nt
C(=N\Nc1ncnc2sc3c(c12)CCC3)/c1ccncc1,15,-10,5,-2,nt
COc1ccccc1-c1cccc2nccn12,nt,nt,4,nt,nt

# Screening data deposited in PubChem BioAssay by several laboratories.
